Assay results from PubChem BioAssay.
The source made the active and inactive calls.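 How the source made its calls, unless noted: active means viability loss from added drug above about 55%, and viability with drug at most 40%, in both replicates (limit read from the data, passing the limit was not always enough); inconclusive means both conditions met in only one replicate; inactive means neither replicate meets both conditions.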

Assays:
[1] = HUVEC growth inhibition – cell-based, human, primary screen (AID 575;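 active means viability at or below 30% in both replicate assays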;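 further: 100% = median of untreated cell wells with 0.1% DMSO on each plate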); conditions: HUVEC proliferation, CellTiter-Glo luminescence, 72 h; at 10 µM; stronger effect = lower value
How it was run: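 System: primary human umbilical vein endothelial cells; Quantity: 1250 endothelial cells in each well; Buffer or medium: supplemented EBM, 2% fetal bovine serum; Doses: one dose, 10 µM final, 0.1% DMSO; Incubation: 72 h compound incubation; Technique: ATP-based CellTiter-Glo luminescent read; Evaluation: percent of median DMSO-control luminescence; Controls: vehicle and MePR control wells.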

[2] = growth inhibitors of H69AR lung tumor, primary screen, human, duplicate replicates (AID 580;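 active means viability at or under a set limit in both replicates, limit being median viability minus 3 SD, cut at about 48% in these data, passing the limit was not always enough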;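 further: 100% = mean luminescence of untreated wells and 0% = no signal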); conditions: H69AR lung tumor cells viability, ATP luminescence, 72 h; at 10 µM; stronger effect = lower value
[3] = reversal of MRP1-mediated doxorubicin resistance, pilot screen, H69AR cells, doxorubicin co-treatment (AID 601); conditions: CellTiter-Glo, 72 h, at 10 µM; for differential viability (reversal): stronger effect = higher value
[4] = 384-well plate pilot, post-Golgi transport modulator project, inhibition of yeast transport mutant growth (AID 636; in the data active means inhibition above about 31%); conditions: absorbance 615 nm, about 18 h, stronger effect = higher value
[5] = growth suppression of yeast trafficking mutant, preliminary HTS, modulators of trafficking downstream of Golgi apparatus project, 1536-format plate, OD 615 nm (AID 637; in the data active means inhibition above about 30%); conditions: yeast transport mutant growth, absorbance 615 nm, 18 h; stronger effect = higher value
[6] = H69AR cells + 2 uM doxorubicin, measured here: viability with 2 uM doxorubicin, stronger effect = lower value
[7] = H69AR cells, compound alone cytotoxicity

| SMILES | viability [1] | viability [2] | differential viability (reversal) ([3]; H69AR cells + 2 uM doxorubicin) | viability [3, 6] | viability [3, 7] | inhibition [4] | inhibition [5] |
| --- | --- | --- | --- | --- | --- | --- | --- |
| CC1CN(c2nc3ccccc3nc2C(C#N)C(=O)NCc2ccc3c(c2)OCO3)CC(C)O1 (centres undefined) | 84.6% (inactive) | 91.2% (inactive) | -5.39% (inactive) | 96.6% | 91.2% | -4.93% (inactive) | 4.76% (inactive) |
| CN(C)S(=O)(=O)n1cnc(-c2ccccc2)c1-c1ccccc1 | 99.8% (inactive) | 98.3% (inactive) | -3.79% (inactive) | 102% | 98.3% | -1.32% (inactive) | -2.86% (inactive) |
| COc1ccc(C2C(C#N)=C(N)Oc3cc4c(cc32)OCO4)cc1 (centres undefined) | 53.4% (inactive) | 32.8% (active) | -49.4% (inactive) | 82.2% | 32.8% | -5.07% (inactive) | -1.11% (inactive) |
| COc1ccc(C(=O)Nc2ccccc2C(=O)NCCN2CCOCC2)cc1 | 107% (inactive) | 95.8% (inactive) | 2.99% (inactive) | 92.8% | 95.8% | 0% (inactive) | -4.13% (inactive) |
| Cc1ccc(NC(=O)COc2nc(C)cs2)cc1 | 97.5% (inactive) | 91.5% (inactive) | 3.88% (inactive) | 87.6% | 91.5% | -3.64% (inactive) | 2.7% (inactive) |
| CCn1c(C)nc2cc(C(=O)OC(C(F)(F)C(F)F)C(F)(F)C(F)F)ccc21 | 58.4% (inactive) | 79.2% (inactive) | 0.115% (inactive) | 79.1% | 79.2% | -2.47% (inactive) | 3.97% (inactive) |
| CC1CCN(c2nc3c(c(=O)n(C)c(=O)n3C)n2Cc2ccccc2)CC1 | 79.2% (inactive) | 88.1% (inactive) | 41.1% (inactive) | 47% | 88.1% | -2.27% (inactive) | 21.6% (inactive) |
| COc1ccccc1Cn1c(-c2ccco2)nc2nc3ccccc3nc21 | 52.5% (inactive) | 59.9% (inactive) | 7.3% (inactive) | 52.6% | 59.9% | -6.93% (inactive) | 8.41% (inactive) |
| O=C(O)C1CSC2c3ccccc3C(=O)N12 (centres undefined) | 104% (inactive) | 103% (inactive) | 15.4% (inactive) | 87.6% | 103% | -1.04% (inactive) | 3.81% (inactive) |
| Cc1cccc(-n2c(N)c(C(=O)N3CCN(C)CC3)sc2=S)c1 | 101% (inactive) | 92.2% (inactive) | 8.09% (inactive) | 84.2% | 92.2% | -0.39% (inactive) | -7.3% (inactive) |
| CC1CCCCN1CCNS(=O)(=O)c1ccc2c(c1)oc(=O)n2C (centres undefined) | 87% (inactive) | 108% (inactive) | 7.79% (inactive) | 99.9% | 108% | -6.13% (inactive) | -1.11% (inactive) |
| O=C(COc1ccc(Cl)cc1)Nc1ncccn1 | 106% (inactive) | 107% (inactive) | 14.6% (inactive) | 92.6% | 107% | -1.05% (inactive) | 4.13% (inactive) |
| CC12C(=O)N(CCC(=O)O)C(=O)C1C1C=CC2C1 (centres undefined) | 107% (inactive) | 89.6% (inactive) | -1.44% (inactive) | 91% | 89.6% | -2.37% (inactive) | 2.86% (inactive) |
| CCCc1nc2ccccc2c2nc(N)nn12 | 99.8% (inactive) | 94.1% (inactive) | 12.3% (inactive) | 81.8% | 94.1% | -5.26% (inactive) | 0.95% (inactive) |
| COc1ccccc1-n1cnnc1SCC(=O)c1ccc[nH]1 | 106% (inactive) | 108% (inactive) | 9.87% (inactive) | 98.1% | 108% | -2.21% (inactive) | 2.54% (inactive) |
| CC1(C)NC(=O)N(CN2C(=O)NC(C)(C)C2=O)C1=O | 99.6% (inactive) | 102% (inactive) | 11.1% (inactive) | 90.8% | 102% | -3.33% (inactive) | -1.11% (inactive) |
| CCOC(=O)CN(C)Cc1c[nH]c2ccccc12 | 80.4% (inactive) | 87.1% (inactive) | -11.6% (inactive) | 98.7% | 87.1% | -4.47% (inactive) | 7.14% (inactive) |
| CCCSc1nc(N)c(C#N)c(-c2ccc(C)cc2)c1C#N | 79.6% (inactive) | 70.3% (inactive) | -10.1% (inactive) | 80.4% | 70.3% | -2.67% (inactive) | 4.76% (inactive) |
| CC1(C)NC(=O)N(CC(O)CN2CCCCC2)C1=O (centres undefined) | 105% (inactive) | 93.1% (inactive) | -2.85% (inactive) | 96% | 93.1% | -3.73% (inactive) | -4.92% (inactive) |
| COc1cc(NC(=O)c2cc(-n3cnnc3)ccc2Cl)cc(OC)c1 | 93.6% (inactive) | 104% (inactive) | 19.9% (inactive) | 83.7% | 104% | 0% (inactive) | -1.11% (inactive) |
| O=C(NC(NC1CCS(=O)(=O)C1)C(=O)c1cccs1)c1ccccc1 (centres undefined) | 106% (inactive) | 106% (inactive) | 7.72% (inactive) | 98.2% | 106% | -1.17% (inactive) | -3.33% (inactive) |

| SMILES | viability [1] | viability [2] | differential viability (reversal) ([3]; H69AR cells + 2 uM doxorubicin) | viability [3, 6] | viability [3, 7] | inhibition [4] | inhibition [5] |
| --- | --- | --- | --- | --- | --- | --- | --- |
| O=C(CN1C(=O)CC(c2ccccc2)=Nc2ccccc21)NCc1ccco1 | 99.2% (inactive) | 92.3% (inactive) | 12.9% (inactive) | 79.4% | 92.3% | -1.82% (inactive) | 13.5% (inactive) |
| Cc1ccc(C(=O)CSc2nnc(CNc3ccc(C)cc3C)o2)cc1 | 81.7% (inactive) | 81.2% (inactive) | 0.795% (inactive) | 80.4% | 81.2% | -0.92% (inactive) | -10.5% (inactive) |
| COC(=O)Cc1[nH]nc2c1C(C1C=CCCC1)C(C#N)=C(N)O2 (centres undefined) | 49.3% (inactive) | 95.8% (inactive) | 7.65% (inactive) | 88.2% | 95.8% | -4.21% (inactive) | 3.33% (inactive) |
| CCCn1c(SCC(=O)Nc2ccccc2C(=O)OC)nc2c1c(=O)n(C)c(=O)n2C | 94.9% (inactive) | 84.5% (inactive) | 2.33% (inactive) | 82.2% | 84.5% | -7.47% (inactive) | 3.02% (inactive) |
| CN(C)/C=c1\sc2c(C#N)cc(C(=O)c3ccc(Br)cc3)n2c1=O | 70% (inactive) | 76.6% (inactive) | 8.66% (inactive) | 68% | 76.6% | -4.29% (inactive) | -1.59% (inactive) |
| CN1CCN(C(=O)CN(Cc2ccc(Cl)cc2)S(C)(=O)=O)CC1 | 93.3% (inactive) | 94.5% (inactive) | -1.31% (inactive) | 95.8% | 94.5% | -1.45% (inactive) | 4.44% (inactive) |
| CN(C)c1ccnc(NCc2ccccc2)c1C#N | 92.7% (inactive) | 85.8% (inactive) | 6.29% (inactive) | 79.5% | 85.8% | -4.53% (inactive) | 4.6% (inactive) |
| Cc1cc(C)n(S(=O)(=O)c2cc(C(=O)O)c(Cl)cc2Cl)n1 | 102% (inactive) | 82.6% (inactive) | -10.2% (inactive) | 92.8% | 82.6% | -3.47% (inactive) | 4.29% (inactive) |
| COc1cccc(Nc2nc(=O)[nH]nc2C)c1 | 75.7% (inactive) | 87.3% (inactive) | 10.9% (inactive) | 76.4% | 87.3% | -2.08% (inactive) | 8.57% (inactive) |
| CC(OC(=O)c1cccc(NS(C)(=O)=O)c1)C(=O)Nc1ccc(N2CCOCC2)cc1 (centres undefined) | 98.9% (inactive) | 96% (inactive) | 9.84% (inactive) | 86.1% | 96% | 0.78% (inactive) | -2.54% (inactive) |
| Cc1nc(C)c(C(=O)C2=C(O)C(=O)N(CCN3CCOCC3)C2c2ccco2)s1 (centres undefined) | 109% (inactive) | 86.3% (inactive) | -3.34% (inactive) | 89.7% | 86.3% | -4.8% (inactive) | 3.02% (inactive) |
| CCCC(=O)Nc1ccccc1NC(=O)CCC | 108% (inactive) | 96% (inactive) | 7.25% (inactive) | 88.8% | 96% | -2.24% (inactive) | -2.38% (inactive) |
| O=C(CSc1nc2ccccc2o1)N1CCN(c2ccc(Cl)cc2)CC1 | 92.6% (inactive) | 87.4% (inactive) | 1.47% (inactive) | 85.9% | 87.4% | -1.56% (inactive) | 6.35% (inactive) |
| Cc1cccc2cc(C#N)c(SCCN3CCCCC3)nc12 | 61.8% (inactive) | 68.2% (inactive) | -10% (inactive) | 78.2% | 68.2% | 1.35% (inactive) | -0.18% (inactive) |
| COc1ccccc1-n1c(C)nnc1SCC(=O)Nc1cccc(C(C)=O)c1 | 101% (inactive) | 104% (inactive) | 6.48% (inactive) | 97% | 104% | -4.4% (inactive) | 17.9% (inactive) |
| Cc1cccnc1NC(=O)CCCN1C(=O)c2ccccc2C1=O | 114% (inactive) | 94.7% (inactive) | 4.67% (inactive) | 90% | 94.7% | -6.13% (inactive) | 3.97% (inactive) |
| CC(OC1=CC(=O)CCC1)C(=O)c1ccccc1 (centres undefined) | 102% (inactive) | 108% (inactive) | 18% (inactive) | 89.8% | 108% | -2.6% (inactive) | -0.48% (inactive) |
| CCOc1ccc(C2/C(=C(/O)c3ccccc3)C(=O)C(=O)N2CCCN(C)C)cc1OC (centres undefined) | 111% (inactive) | 100% (inactive) | 7.23% (inactive) | 92.9% | 100% | -2.63% (inactive) | 6.19% (inactive) |
| Cc1ccc(S(=O)(=O)N2CCCC2)cc1S(=O)(=O)N1CCCC1 | 90.9% (inactive) | 98.6% (inactive) | 5.92% (inactive) | 92.7% | 98.6% | -3.25% (inactive) | 2.54% (inactive) |
| Cc1ccc(-c2ccc(=O)n(CCC(=O)NCCN3CCCCC3C)n2)cc1 (centres undefined) | 94.9% (inactive) | 91.3% (inactive) | 1.11% (inactive) | 90.2% | 91.3% | -4.27% (inactive) | -5.56% (inactive) |
| CCOc1ccc(CNc2ccc3c(c2)ncn3C)cc1 | 106% (inactive) | 93.2% (inactive) | 3.64% (inactive) | 89.5% | 93.2% | -3.73% (inactive) | -6.83% (inactive) |
